Molecules are shown by their SMILES.

The subject of assay [1] is A549. Briefly: Resistance index, ratio of IC50 for A549 cells to IC50 for A549T12 cells. In kind it is functional, Homo sapiens.
The subject of assay [2] is OE33. Briefly: Cytotoxicity against human OE33 cells after 72 hrs by MTT assay. In kind it is functional, cell-based. The note with it: OE33, 72 h. A digest of the protocol:
(§1)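 MTT assay. Cells seeded at 7 × 10³ per well; after 24 h, exponentially growing cells were exposed to compound (final 0.005–100 µM) for 72 h. MTT was added for 4 h, then 10% SDS in 0.01 N HCl for 18 h at 37 °C. Absorbance read at 550 nm; survival given as % of untreated cells. IC50 from 6-8 replicate wells, ≥2 independent experiments.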

Assay [3] concerns OE19. The assay can be described thus: Cytotoxicity against human OE19 cells after 72 hrs by MTT assay. In kind it is functional, cell-based. The note with it: OE19, 72 h. In short, it runs like this:
as §1

In assay [4] the test system is ARO. The assay can be described thus: Cytotoxicity against human Aro cells after 72 hrs by MTT assay. The class given is functional, cell-based. In short, it runs like this:
as §1

In assay [5] the test system is A549. Briefly: Cell cycle arrest in human A549 cells assessed as accumulation at G2/M phase at 1 uM after 24 hrs. In kind it is functional. A digest of the protocol:
(§2)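 A549 cells grown 24 h in drug-free medium or with compound at 0.1 or 1 µM. Cells were trypsinized, washed twice in PBS, fixed in cold 70% ethanol (30 min, -20 °C), then washed in citrate phosphate buffer and PBS. RNase (100 µg/mL) for 30 min at 37 °C, then propidium iodide (100 µg/mL) for 30 min at room temperature. Flow cytometry at 488/525 nm, ≥15 000 events, 3-4 repeats.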

For assay [6], the system named is A549. The assay can be described thus: Cell cycle arrest in human A549 cells assessed as accumulation at G1 phase at 1 uM after 24 hrs. The class given is functional. In short, it runs like this: as §2
Assay [7] is described as follows: Cytotoxicity against human H295R cells after 72 hrs by MTT assay. In kind it is functional, cell-based. The settings on record: NCI-H295R. In short, it runs like this: as §1
Assay [8] concerns A549. The assay can be described thus: Cell cycle arrest in human A549 cells assessed as accumulation at G1 phase at 0.1 uM after 24 hrs. In kind it is functional. A digest of the protocol: as §2
Assay [9] in a line: Cytotoxicity againat taxol-resistant human A549T24 cells after 72 hrs by MTT assay. The note with it: A549, 72 h. In kind it is functional, cell-based.
Assay [10] can be described thus: Cytotoxicity againat taxol-resistant human A549T12 cells after 72 hrs by MTT assay. In kind it is functional, cell-based. The note with it: A549, 72 h.
In assay [11] the test system is OVCAR-3. Briefly: Cytotoxicity against human Ovcar3 cells after 72 hrs by MTT assay. The class given is functional, cell-based. The settings on record: OVCAR-3, 72 h. In short, it runs like this: as §1
The test system of assay [12] is HepG2. Briefly: Cytotoxicity against human HepG2 cells after 72 hrs by MTT assay. In kind it is functional, cell-based. The note with it: HepG2, 72 h. A digest of the protocol:
as §1

The subject of assay [13] is HeLa. Briefly: Cytotoxicity against human HeLa cells after 72 hrs by MTT assay. In kind it is functional, cell-based. In short, it runs like this:
as §1

Assay [14] concerns A549. Briefly: Cell cycle arrest in human A549 cells assessed as accumulation at G2/M phase at 0.1 uM after 24 hrs. In kind it is functional. In short, it runs like this:
as §2

Assay [15] has as its system A549. Briefly: Cell cycle arrest in human A549 cells assessed as accumulation at sub Go phase at 1 uM after 24 hrs. In kind it is functional.
Assay [16] deals with PT-45. Briefly: Cytotoxicity against human PT45 cells after 72 hrs by MTT assay. The note with it: PT-45, 72 h. The class given is functional, cell-based. A digest of the protocol:
as §1

In assay [17] the test system is MCF7. Briefly: Cytotoxicity against human MCF7 cells after 72 hrs by MTT assay. In kind it is functional, cell-based. The note with it: MCF7, 72 h. In short, it runs like this:
as §1

Assay [18] relates to HT-29. Briefly: Cytotoxicity against human HT29 cells after 72 hrs by MTT assay. The note with it: HT-29, 72 h. The class given is functional, cell-based. In short, it runs like this: as §1
Assay [19] has as its system A549. The assay can be described thus: Cell cycle arrest in human A549 cells assessed as accumulation at sub Go phase at 0.1 uM after 24 hrs. The class given is functional.
Assay [20] relates to A549. Briefly: Cytotoxicity against human A549 cells after 72 hrs by MTT assay. The class given is functional, cell-based. The note with it: A549, 72 h. In short, it runs like this: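 MTT assay. Cells seeded at 7 × 10³ per well; after 24 h, exponentially growing cells were exposed to compound (final 0.005–100 µM) for 72 h. MTT was added for 4 h, then 10% SDS in 0.01 N HCl for 18 h at 37 °C. Absorbance read at 550 nm; survival given as % of untreated cells.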

Assay [21] deals with A549. The assay can be described thus: Cell cycle arrest in human A549 cells assessed as accumulation at S phase at 1 uM after 24 hrs. The class given is functional. A digest of the protocol:
as §2

Assay [22] deals with A549. The assay can be described thus: Cell cycle arrest in human A549 cells assessed as accumulation at S phase at 0.1 uM after 24 hrs. In kind it is functional. A digest of the protocol: as §2

For `O=c1cc(-c2ccccc2)[nH]c2ccc3c(ccn3Cc3ccccc3)c12`, in assay [1], the Ratio IC50 stood at 1. In addition, the IC50 in assay [2] was 100 nM; in assay [3], 500 nM; in assay [4] it was 300 nM; in assay [7], 400 nM; in assay [9], 200 nM; in assay [10], 100 nM. Also, the IC50 was 500 nM in assay [11]; 700 nM in assay [12]; 100 nM in assay [13]; 80 nM in assay [16]; 300 nM in assay [17]; 400 nM in assay [18]. This molecule registered an IC50 in [20] of 100 nM. Besides, the Activity is reported as 75.8% in assay [5]; 14.6% in [6]; 78.9% in assay [8]; 10.4% in assay [14]; 0.5% in assay [15]; 1.1% in [19]. The Activity was found to be 9.4% in assay [21] and 9.7% in [22].
For the molecule `CCCn1ccc2c3c(=O)cc(-c4ccccc4)[nH]c3ccc21`, in assay [1], the Ratio IC50 is 1.2. Further, the half-maximal inhibitory concentration (IC50) in [2] stood at 100 nM; in assay [3], 50 nM; in assay [4], 50 nM; in [7], 20 nM; in assay [9] it was 40 nM; in assay [10], 40 nM. For the same molecule, the 50% inhibitory concentration (IC50) in assay [11] is 20 nM; in assay [12], 40 nM; in assay [13], 30 nM; in assay [16], 50 nM; in assay [17] it was 70 nM; in assay [18] it was 200 nM. For the same molecule, the midpoint of inhibition in assay [20], the IC50, lay at 50 nM. In addition, the Activity is reported as 76.9% in assay [5]; 13.5% in assay [6]; 13.6% in assay [8]; 76.2% in assay [14]; 0.3% in assay [15]; 1.3% in [19]. The Activity turned out to be 9.6% in assay [21] and 8.7% in assay [22].
With `O=c1cc(-c2ccccc2)[nH]c2ccc3c(ccn3CC3CC3)c12`, the Ratio IC50 in [1] was found to be 1. Also, the IC50 in assay [2] was 20 nM; in [3] it was 100 nM; in assay [4] it was 30 nM; in [7], 10 nM; in assay [9], 20 nM; in assay [10], 20 nM. For the same molecule, the IC50 in assay [11] was determined as 10 nM; in [12], 20 nM; in assay [13], 20 nM; in assay [16], 20 nM; in [17] it was 40 nM; in [18] it was 60 nM. For the same molecule, inhibition in assay [20] was half-maximal at 20 nM (IC50). Moreover, the Activity was 74.6% in [5]; 16.3% in assay [6]; 16.5% in [8]; 75.7% in assay [14]; 0.3% in [15]; 0.4% in assay [19]. For the same molecule, the Activity in assay [21] is 8.6%; in [22] it was 7%.
For `CCCCCn1ccc2c3c(=O)cc(-c4ccccc4)[nH]c3ccc21`, in assay [1], the Ratio IC50 turned out to be 0.8. In addition, the IC50 amounted to 20 nM in [2]; 5 nM in assay [3]; 70 nM in assay [4]; 20 nM in assay [7]; 40 nM in [9]; 50 nM in [10]. Moreover, the half-inhibitory concentration (IC50) in assay [11] is 20 nM; in assay [12], 30 nM; in [13] it was 20 nM; in [16], 40 nM; in [17], 80 nM; in assay [18] it was 200 nM. This molecule also showed an IC50 in assay [20] of 40 nM. Further, the Activity in assay [5] is 75.5%; in [6] it was 15.5%; in [8], 12.4%; in assay [14], 79.6%; in assay [15] it was 0.4%; in assay [19] it was 1%. In addition, the Activity in assay [21] came out at 8.8%; in assay [22] it was 7.2%.

Values taken from ChEMBL document CHEMBL1137570, “3-substituted 7-phenyl-pyrroloquinolinones show potent cytotoxic activity in human cancer cell lines” (J Med Chem, 2007).
